Laboratory results reported in ChEMBL document CHEMBL1123467, “Comparison of the chemical reactivities and antineoplastic activities of alpha,beta-, alpha,beta'-, beta,beta'-, and alpha,alpha'-bis[[[(2-propylamino)carbonyl]oxy]methyl]-substituted pyrroles” (1986).
Several values for one entry are separate records, joined by “and”; a condition that tells them apart may be missing. Equal values may be shown once.

Key:
P388 [1] = assay: Compound was tested in vivo for its antitumor activity against P388 lymphocytic leukemia at dose level of 20 mg/kg; type: functional, Mus musculus
P388 [2] = assay: Compound was tested for the antitumor activity against P388 lymphocytic leukemia at dose level of 120 mg/kg; type: functional, Mus musculus
P388 [3] = assay: Compound was tested in vivo for its antitumor activity against P388 lymphocytic leukemia at dose level of 240 mg/kg; Toxic dose; type: functional, organism-based; set-up: dose 240 mg/kg; conditions: Mus musculus
P388 [4] = assay: Compound was tested in vivo for the antitumor activity against P388 lymphocytic leukemia at dose level of 40 mg/kg; type: functional, Mus musculus
P388 [5] = assay: Compound was tested in vivo for its antitumor activity against P388 lymphocytic leukemia at dose level of 40 mg/kg; type: functional, Mus musculus
P388 [6] = assay: Compound was tested for the antitumor activity against P388 lymphocytic leukemia at dose level of 240 mg/kg; 6/6; type: functional, Mus musculus
P388 [7] = assay: Compound was tested for the antitumor activity against P388 lymphocytic leukemia at dose level of 20 mg/kg; 6/6; type: functional, Mus musculus
P388 [8] = assay: Compound was tested for the antitumor activity against P388 lymphocytic leukemia at dose level of 120 mg/kg; 6/6; type: functional, Mus musculus
P388 [9] = assay: Compound was tested for the antitumor activity against P388 lymphocytic leukemia at dose level of 60 mg/kg; 6/6; type: functional, Mus musculus
P388 [10] = assay: Compound was tested in vivo for the antitumor activity against P388 lymphocytic leukemia at dose level of 20 mg/kg; type: functional, Mus musculus
P388 [11] = assay: Compound was tested for the antitumor activity against P388 lymphocytic leukemia at dose level of 60 mg/kg; type: functional, Mus musculus
P388 [12] = assay: Compound was tested for the antitumor activity against P388 lymphocytic leukemia at dose level of 40 mg/kg; 6/6; type: functional, Mus musculus
P388 [13] = assay: Compound was tested in vivo for the antitumor activity against P388 lymphocytic leukemia at dose level of 60 mg/kg; type: functional, Mus musculus
P388 [14] = assay: Compound was tested in vivo for its antitumor activity against P388 lymphocytic leukemia at dose level of 120 mg/kg; Toxic dose; type: functional, organism-based; set-up: dose 120 mg/kg; conditions: Mus musculus
P388 [15] = assay: Compound was tested for the antitumor activity against P388 lymphocytic leukemia at dose level of 40 mg/kg; type: functional, Mus musculus
P388 [16] = assay: Compound was tested for the antitumor activity against P388 lymphocytic leukemia at dose level of 20 mg/kg; type: functional, Mus musculus
[17] = Pseudo-first order rate constant for the reaction with 4-(p-Nitrobenzyl)pyridine
Outline: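 Alkylating ability was measured against 4-(p-nitrobenzyl)pyridine (NBP), with 0.2 µmol alkylating agent and 240 µmol NBP as starting amounts. At timed points the mixture was diluted with acetone, mixed 3 s, and read at once at 570 nm. The blank was NBP, water, absolute ethanol, base solution and acetone. k' = slope of E570 vs time. Competing hydrolysis was assumed minor and neglected in the initial phase.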

P388 [18] = assay: Compound was tested in vivo for its antitumor activity against P388 lymphocytic leukemia at dose level of 60 mg/kg; type: functional, Mus musculus
P388 [19] = assay: Compound was tested for the antitumor activity against P388 lymphocytic leukemia at dose level of 240 mg/kg; type: functional, Mus musculus
P388 [20] = assay: Compound was tested in vivo for the antitumor activity against P388 lymphocytic leukemia at dose level of 120 mg/kg; type: functional, Mus musculus
P388 [21] = assay: Compound was tested in vivo for its antitumor activity against P388 lymphocytic leukemia at dose level of 30 mg/kg; type: functional, Mus musculus
P388 [22] = assay: Compound was tested in vivo for the antitumor activity against P388 lymphocytic leukemia at dose level of 15 mg/kg; type: functional, Mus musculus
P388 [23] = assay: Compound was tested in vivo for its antitumor activity against P388 lymphocytic leukemia and at dose level of 120 mg/kg; Toxic dose; type: functional, organism-based; set-up: dose 120 mg/kg; conditions: Mus musculus
P388 [24] = assay: Compound was tested for the antitumor activity against P388 lymphocytic leukemia at dose level of 30 mg/kg; type: functional, Mus musculus
[25] = Compound was tested in vivo for the antitumor activity against solid tumor models at dose level of 100 mg/kg (LOX assay); type: functional, Homo sapiens
Homo sapiens [26] = assay: Compound was tested for the antitumor activity against solid tumor models at t dose level of 200 mg/kg (MX-1 assay); type: functional
P388 [27] = assay: Compound was tested for the antitumor activity against P388 lymphocytic leukemia at dose level of 30 mg/kg; 6/6; type: functional, Mus musculus
M5076 [28] = assay: Compound was tested in vivo for the antitumor activity against solid tumor models at dose level of 50 mg/kg (M5076 assay); type: functional
M5076 [29] = assay: Compound was tested for the antitumor activity against solid tumor models at dose level of 50 mg/kg (M5076 assay); type: functional
Homo sapiens [30] = assay: Compound was tested in vivo for the antitumor activity against solid tumor models at dose level of 200 mg/kg (MX-1 assay); type: functional
P388 [31] = assay: Compound was tested for the antitumor activity against P388 lymphocytic leukemia at dose level of 15 mg/kg; type: functional, Mus musculus
[32] = Compound was tested for the antitumor activity against solid tumor models at dose level of 100 mg/kg (LOX assay); type: functional, Homo sapiens
P388 [33] = assay: Compound was tested in vivo for its antitumor activity against P388 lymphocytic leukemia at dose level of 15 mg/kg; type: functional, Mus musculus
P388 [34] = assay: Compound was tested for the antitumor activity against P388 lymphocytic leukemia at dose level of 240 mg/kg; 0/6; type: functional, Mus musculus
P388 [35] = assay: Compound was tested in vivo for the antitumor activity against P388 lymphocytic leukemia at dose level of 30 mg/kg; type: functional, Mus musculus
P388 [36] = assay: Compound was tested for the antitumor activity against P388 lymphocytic leukemia at dose level of 15 mg/kg; 6/6; type: functional, Mus musculus
P388 [37] = assay: Compound was tested for the antitumor activity against P388 lymphocytic leukemia at dose level of 120 mg/kg; 5/6; type: functional, Mus musculus
M5076 [38] = assay: Compound was tested in vivo for the antitumor activity against solid tumor models at dose level of 800 mg/kg (M5076 assay); type: functional, Homo sapiens
P388 [39] = assay: Compound was tested in vivo for its antitumor activity against P388 lymphocytic leukemia at dose level of 240 mg/kg; type: functional, Mus musculus
Homo sapiens [40] = assay: Compound was tested in vivo for the antitumor activity against solid tumor models at dose level of 800 mg/kg (MX-1 assay); type: functional
P388 [41] = assay: Compound was tested in vivo for the antitumor activity against P388 lymphocytic leukemia at dose level of 240 mg/kg; type: functional, Mus musculus
M5076 [42] = assay: Compound was tested for the antitumor activity against solid tumor models at dose level of 800 mg/kg (M5076 assay); type: functional
[43] = Compound was tested in vivo for the antitumor activity against solid tumor models at dose level of 400 mg/kg (LOX assay); type: functional, Homo sapiens
P388 [44] = assay: Compound was tested in vivo for its antitumor activity against P388 lymphocytic leukemia at dose level of 120 mg/kg; type: functional, Mus musculus
Homo sapiens [45] = assay: Compound was tested for the antitumor activity against solid tumor models at t dose level of 800 mg/kg (MX-1 assay); type: functional
[46] = Compound was tested for the antitumor activity against solid tumor models at dose level of 400 mg/kg (LOX assay); type: functional, Homo sapiens

Compound | Weight difference (P388 [2]) [g] | KE (P388 [3]) | TDS (P388 [6]) | TDS (P388 [8]) | TDS (P388 [9]) | Weight difference (P388 [11]) [g] | T/C (P388 [13]) [%] | K' [17] [abs/time] | KE (P388 [18]) | Weight difference (P388 [19]) [g] | T/C (P388 [20]) [%] | KE (P388 [39]) | T/C (P388 [41]) [%] | KE (P388 [44]) | also measured
CC(C)NC(=O)OCc1c(COC(=O)NC(C)C)c(-c2ccccc2)n(C)c1-c1ccccc1 | -4.4 | Toxic | 6 | 6 | 6 | -2.2 | 209 | 0.00498 | 6.43 | -5.5 | 94 |  |  |  | KE (P388 [1]): 0.08; T/C (P388 [4]): 168%; KE (P388 [5]): 2.85; TDS (P388 [7]): 6; T/C (P388 [10]): 137% and 205%; TDS (P388 [12]): 6; KE (P388 [14]): Toxic; Weight difference (P388 [15]): -1.6 g; Weight difference (P388 [16]): -0.1 g
CC(C)NC(=O)OCc1c(-c2ccccc2)c(COC(=O)NC(C)C)n(C)c1-c1ccccc1 | -4.5 | Toxic |  |  | 6 | -3.8 | 180 | 0.00112 | 3.89 |  |  |  |  |  | KE (P388 [21]): 0.88; T/C (P388 [22]): 134%; KE (P388 [23]): Toxic; Weight difference (P388 [24]): -5.3 g; T/C [25]: 180%; Weight difference (Homo sapiens [26]): -7.2 g; TDS (P388 [27]): 6; T/C (M5076 [28]): 139%; Weight difference (M5076 [29]): -2.5 g; T/C (Homo sapiens [30]): -3%; Weight difference (P388 [31]): -3.7 g; Weight difference [32]: -3.5 g; KE (P388 [33]): -0.19; TDS (P388 [34]): 0; T/C (P388 [35]): 150%; TDS (P388 [36]): 6; TDS (P388 [37]): 5
CC(C)NC(=O)OCc1c(-c2ccccc2)c(-c2ccccc2)n(C)c1COC(=O)NC(C)C | 1.5 |  | 6 | 6 | 6 | -1.1 | 142 | 0.00321 | 0.59 | -2.4 | 160 | 3.74 | 181 | 2.06 | T/C (M5076 [38]): 178%; T/C (Homo sapiens [40]): 0%; Weight difference (M5076 [42]): -2.8 g; T/C [43]: 301%; Weight difference (Homo sapiens [45]): -5.3 g; Weight difference [46]: -3.3 g
CC(C)NC(=O)OCc1c(-c2ccccc2)c(-c2ccccc2)c(COC(=O)NC(C)C)n1C | -0.2 |  |  |  |  | 0 | 107 | 0.00669 | -1.44 | -1.7 | 98 | -1.51 | 101 | -1.56 | TDS ratio (P388 [2]): 6; TDS ratio (P388 [11]): 6; TDS ratio (P388 [19]): 6
